Assays:
Adenosine receptor A2a [1] = target: T1, Adenosine receptor A2a (Homo sapiens, UniProt P29274); experiment: Displacement of [3H]MSX-2 from recombinant human A2A adenosine receptor expressed in CHO cell membranes measured after 30 mins in presence of adenosine deaminase by liquid scintillation counting method
Summary of the method: (§1)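 Competition binding on membranes of cells recombinantly expressing the human receptor (CHO or HEK cells), with tritiated radioligand per subtype: [3H]PSB-603 for A2B, [3H]MSX-2 for A2A, [3H]CCPA for A1, [3H]PSB-11 for A3. Ki ± SEM from n = 3, some from extrapolated curves. Weak binders are reported as % inhibition of radioligand binding at 1 μM.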

Adenosine receptor A3 [2] = target: T2, Adenosine receptor A3 (Mus musculus, UniProt Q61618); experiment: Displacement of [3H]NECA from recombinant mouse A3 adenosine receptor expressed in CHO cell membranes measured after 180 mins in presence of adenosine deaminase by liquid scintillation counting method
T2 sequence (Q61618 whole entry): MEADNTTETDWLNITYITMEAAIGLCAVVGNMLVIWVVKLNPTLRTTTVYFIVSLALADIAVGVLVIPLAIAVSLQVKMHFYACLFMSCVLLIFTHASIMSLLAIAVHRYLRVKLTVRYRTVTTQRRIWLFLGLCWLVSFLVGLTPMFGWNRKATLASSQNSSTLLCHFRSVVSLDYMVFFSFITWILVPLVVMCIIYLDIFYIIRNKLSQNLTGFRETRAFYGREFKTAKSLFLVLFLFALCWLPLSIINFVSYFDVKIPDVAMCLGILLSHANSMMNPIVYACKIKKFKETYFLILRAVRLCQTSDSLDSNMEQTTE

[3] = target: T3, Adenosine receptor A3 (Homo sapiens) (UniProt P0DMS8); experiment: Displacement of [3H]PSB-11 from recombinant human A3 adenosine receptor expressed in CHO cell membranes at 1 uM measured after 45 mins in presence of adenosine deaminase by liquid scintillation counting method relative to control
T3 sequence (whole entry): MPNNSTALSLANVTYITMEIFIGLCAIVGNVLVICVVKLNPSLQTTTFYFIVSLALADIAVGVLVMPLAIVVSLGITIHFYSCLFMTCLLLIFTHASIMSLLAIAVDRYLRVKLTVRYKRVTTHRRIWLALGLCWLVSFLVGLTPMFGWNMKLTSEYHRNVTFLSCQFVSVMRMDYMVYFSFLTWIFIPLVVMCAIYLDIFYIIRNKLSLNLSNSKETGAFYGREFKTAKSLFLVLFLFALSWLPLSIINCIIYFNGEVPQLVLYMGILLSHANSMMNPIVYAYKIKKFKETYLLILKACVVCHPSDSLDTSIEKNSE
Summary of the method: (§2)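 Single-point competition binding at human AR subtype membranes, each against its own tritiated radioligand. The test compound is given at 1 μM, and the result is reported as percent inhibition of radioligand binding. The radioligand-specific footnotes give n = 3.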

[4] = Selectivity ratio of Ki for displacement of [3H]PSB-603 from recombinant mouse A2B adenosine receptor expressed in CHO cell membranes to Ki for displacement of [3H]PSB-603 from recombinant human A2B adenosine receptor expressed in CHO cell membranes
Adenosine receptor A2b [5] = target: T4, Adenosine receptor A2b (Homo sapiens, UniProt P29275); experiment: Displacement of [3H]PSB-603 from recombinant human A2B adenosine receptor expressed in CHO cell membranes measured after 75 mins in presence of adenosine deaminase by liquid scintillation counting method; summary of the method: as §1
T4 sequence (P29275 whole entry): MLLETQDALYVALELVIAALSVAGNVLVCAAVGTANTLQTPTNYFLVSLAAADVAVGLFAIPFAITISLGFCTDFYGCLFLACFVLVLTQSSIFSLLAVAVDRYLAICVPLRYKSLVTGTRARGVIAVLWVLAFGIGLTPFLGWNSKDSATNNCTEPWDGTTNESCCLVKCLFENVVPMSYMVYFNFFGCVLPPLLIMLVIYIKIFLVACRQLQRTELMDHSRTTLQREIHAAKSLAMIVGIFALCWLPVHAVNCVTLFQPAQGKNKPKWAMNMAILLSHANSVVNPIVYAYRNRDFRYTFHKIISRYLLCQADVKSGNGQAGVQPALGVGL

[6] = target: T5, Adenosine receptor A2b (Homo sapiens) (UniProt P29275); experiment: Competitive antagonist activity at recombinant human A2B adenosine receptor expressed in CHO cells assessed as reduction in NECA-induced […] cAMP accumulation preincubated for 10 mins followed by NECA stimulation for 15 mins […] and measured after 15 mins; assay type: functional, cell-based
T5 sequence (whole entry): T4 sequence (P29275 whole entry)

Adenosine receptor A2b [7] = target: T6, Adenosine receptor A2b (Mus musculus, UniProt Q60614); experiment: Displacement of [3H]PSB-603 from recombinant mouse A2B adenosine receptor expressed in CHO cell membranes measured after 75 mins in presence of adenosine deaminase by liquid scintillation counting method
T6 sequence (Q60614 whole entry): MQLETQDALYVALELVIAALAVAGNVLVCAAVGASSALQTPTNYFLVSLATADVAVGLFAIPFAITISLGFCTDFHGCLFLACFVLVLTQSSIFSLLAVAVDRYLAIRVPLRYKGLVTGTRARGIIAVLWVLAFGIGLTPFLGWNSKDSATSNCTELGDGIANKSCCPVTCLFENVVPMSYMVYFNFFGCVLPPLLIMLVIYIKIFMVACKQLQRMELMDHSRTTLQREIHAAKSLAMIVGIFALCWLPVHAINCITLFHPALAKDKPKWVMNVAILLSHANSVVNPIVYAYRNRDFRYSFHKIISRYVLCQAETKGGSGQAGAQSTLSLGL

Adenosine receptor A1 [8] = target: T7, Adenosine receptor A1 (Mus musculus, UniProt Q60612); experiment: Displacement of [3H]CCPA from recombinant mouse A1 adenosine receptor expressed in CHO cell membranes measured after 90 mins in presence of adenosine deaminase by liquid scintillation counting method
T7 sequence (Q60612 whole entry): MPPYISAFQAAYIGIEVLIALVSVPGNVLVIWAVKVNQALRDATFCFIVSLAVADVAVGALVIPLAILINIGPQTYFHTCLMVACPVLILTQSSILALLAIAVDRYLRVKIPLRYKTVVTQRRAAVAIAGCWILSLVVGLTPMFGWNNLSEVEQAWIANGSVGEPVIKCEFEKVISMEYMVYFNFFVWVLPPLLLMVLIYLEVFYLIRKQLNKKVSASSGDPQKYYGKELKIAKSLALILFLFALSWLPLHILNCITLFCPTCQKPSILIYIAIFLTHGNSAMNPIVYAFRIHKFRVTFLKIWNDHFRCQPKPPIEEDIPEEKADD

Mus musculus = species on record: Mus musculus; experiment: Selectivity ratio of Ki for displacement of [3H]CCPA from recombinant mouse A1 adenosine receptor expressed in CHO cell membranes to Ki for displacement of [3H]PSB-603 from recombinant mouse A2B adenosine receptor expressed in CHO cell membranes
Homo sapiens [9] = species on record: Homo sapiens; experiment: Selectivity index, ratio of Ki for displacement of [3H]CCPA from recombinant human A1 adenosine receptor expressed in CHO cell membranes to Ki for displacement of [3H]PSB-603 from recombinant human A2B adenosine receptor expressed in CHO cell membranes
Adenosine receptor A3 [10] = target: T8, Adenosine receptor A3 (Homo sapiens, UniProt P0DMS8); experiment: Displacement of [3H]PSB-11 from recombinant human A3 adenosine receptor expressed in CHO cell membranes measured after 45 mins in presence of adenosine deaminase by liquid scintillation counting method; summary of the method: as §1
T8 sequence (P0DMS8 whole entry): T3 sequence (whole entry)

Adenosine receptor A1 [11] = target: T9, Adenosine receptor A1 (Homo sapiens, UniProt P30542); experiment: Displacement of [3H]CCPA from recombinant human A1 adenosine receptor expressed in CHO cell membranes measured after 90 mins in presence of adenosine deaminase by liquid scintillation counting method; summary of the method: as §1
T9 sequence (P30542 whole entry): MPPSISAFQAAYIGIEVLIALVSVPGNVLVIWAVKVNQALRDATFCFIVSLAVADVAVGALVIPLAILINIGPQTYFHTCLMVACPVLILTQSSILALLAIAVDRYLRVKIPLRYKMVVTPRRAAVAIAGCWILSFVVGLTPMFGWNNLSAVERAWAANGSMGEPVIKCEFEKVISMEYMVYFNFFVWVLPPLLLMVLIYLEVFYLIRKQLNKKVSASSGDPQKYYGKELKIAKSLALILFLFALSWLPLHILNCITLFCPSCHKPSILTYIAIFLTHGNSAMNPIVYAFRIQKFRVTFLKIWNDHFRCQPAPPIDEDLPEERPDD

[12] = target: T10, Adenosine receptor A3 (Mus musculus) (UniProt Q61618); experiment: Displacement of [3H]NECA from recombinant mouse A3 adenosine receptor expressed in CHO cell membranes at 1 uM measured after 180 mins in presence of adenosine deaminase by liquid scintillation counting method relative to control
T10 sequence (whole entry): T2 sequence (Q61618 whole entry)

Homo sapiens [13] = species on record: Homo sapiens; experiment: Selectivity index, ratio of Ki for displacement of [3H]MSX-2 from recombinant human A2A adenosine receptor expressed in CHO cell membranes to Ki for displacement of [3H]PSB-603 from recombinant human A2B adenosine receptor expressed in CHO cell membranes
Adenosine receptor A2a [14] = target: T1, Adenosine receptor A2a; experiment: Displacement of [3H]MSX-2 from recombinant human A2A adenosine receptor expressed in CHO cell membranes at 1 uM measured after 30 mins in presence of adenosine deaminase by liquid scintillation counting method relative to control; summary of the method: as §2
[15] = target: T11, Adenosine receptor A1 (Homo sapiens) (UniProt P30542); experiment: Displacement of [3H]CCPA from recombinant human A1 adenosine receptor expressed in CHO cell membranes at 1 uM measured after 90 mins in presence of adenosine deaminase by liquid scintillation counting method relative to control; summary of the method: as §2
T11 sequence (whole entry): T9 sequence (P30542 whole entry)

Homo sapiens [16] = species on record: Homo sapiens; experiment: Selectivity index, ratio of Ki for displacement of [3H]PSB-11 from recombinant human A3 adenosine receptor expressed in CHO cell membranes to Ki for displacement of [3H]PSB-603 from recombinant human A2B adenosine receptor expressed in CHO cell membranes

T1 sequence (P29274 whole entry): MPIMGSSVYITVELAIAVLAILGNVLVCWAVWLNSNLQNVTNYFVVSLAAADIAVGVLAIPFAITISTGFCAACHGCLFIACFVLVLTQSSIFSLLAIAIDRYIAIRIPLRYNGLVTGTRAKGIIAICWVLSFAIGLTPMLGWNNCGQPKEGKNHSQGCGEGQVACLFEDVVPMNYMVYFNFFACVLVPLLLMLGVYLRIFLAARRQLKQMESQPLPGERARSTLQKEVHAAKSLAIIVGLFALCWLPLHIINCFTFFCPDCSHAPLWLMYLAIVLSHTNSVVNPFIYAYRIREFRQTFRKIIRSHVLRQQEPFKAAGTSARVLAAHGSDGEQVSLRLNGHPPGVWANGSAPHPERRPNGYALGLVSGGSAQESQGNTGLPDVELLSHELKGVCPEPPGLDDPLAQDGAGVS

| Structure (SMILES) | Ki (Adenosine receptor A2a [1]) [nM] | Ki (Adenosine receptor A3 [2]) [nM] | inhibition [3] [%] | Ki (Adenosine receptor A2b [5]) [nM] | Kb [6] [nM] | Ki (Adenosine receptor A2b [7]) [nM] | Ki (Adenosine receptor A1 [8]) [nM] | Ki (Adenosine receptor A3 [10]) [nM] | Ki (Adenosine receptor A1 [11]) [nM] | inhibition [12] [%] | inhibition (Adenosine receptor A2a [14]) [%] | inhibition [15] [%] | Ratio Ki [4] | Ratio Ki (Mus musculus) | Ratio Ki (Homo sapiens [9]) | Ratio Ki (Homo sapiens [13]) | Ratio Ki (Homo sapiens [16]) |
| --- | --- | --- | --- | --- | --- | --- | --- | --- | --- | --- | --- | --- | --- | --- | --- | --- | --- |
| CCCn1c(=O)[nH]c2nc(-c3ccc(S(=O)(=O)N4CCN(c5ccc(OC)c(F)c5)CC4)cc3)[nH]c2c1=O | > 1000 |  | 21 | 1.24 |  |  |  | > 1000 | > 1000 |  | 30 | 34 |  |  | > 800 | > 800 | > 800 |
| CCCn1c(=O)[nH]c2nc(-c3ccc(S(=O)(=O)N4CCN(Cc5ccc(C(=O)O)cc5)CC4)cc3)[nH]c2c1=O | 1160 |  | -7 | 96.7 |  |  |  | > 1000 | > 1000 |  |  | 12 |  |  | 10 | 10 | 10 |
| CCCn1c(=O)[nH]c2nc(-c3ccc(S(=O)(=O)N4CCN(c5ccc(Cl)cc5F)CC4)cc3)[nH]c2c1=O | > 1000 |  | 14 | 1.91 |  |  |  | > 1000 | > 1000 |  | 6 | 9 |  |  | > 500 | > 500 | > 500 |

Now from value to molecule, other results behind:

| Ki (Adenosine receptor A2a [1]) [nM] | Ki (Adenosine receptor A3 [2]) [nM] | inhibition [3] [%] | Ki (Adenosine receptor A2b [5]) [nM] | Kb [6] [nM] | Ki (Adenosine receptor A2b [7]) [nM] | Ki (Adenosine receptor A1 [8]) [nM] | Ki (Adenosine receptor A3 [10]) [nM] | Ki (Adenosine receptor A1 [11]) [nM] | inhibition [12] [%] | inhibition (Adenosine receptor A2a [14]) [%] | inhibition [15] [%] | Structure (SMILES) | Ratio Ki [4] | Ratio Ki (Mus musculus) | Ratio Ki (Homo sapiens [9]) | Ratio Ki (Homo sapiens [13]) | Ratio Ki (Homo sapiens [16]) |
| --- | --- | --- | --- | --- | --- | --- | --- | --- | --- | --- | --- | --- | --- | --- | --- | --- | --- |
| 92.4 | > 1000 | 23 | 0.148 | 0.201 | 0.901 | 107 | > 1000 | 928 | 5 |  |  | CCCn1c(=O)[nH]c2nc(-c3ccc(S(=O)(=O)N4CCN(Cc5cccc(Br)c5)CC4)cc3)[nH]c2c1=O | 1.5 to 6 | > 120 | 620 | 620 |  |
| 1000 |  |  | 0.342 |  |  |  | 53.5 | > 1000 |  | 42 | 21 | CCCn1c(=O)[nH]c2nc(-c3ccc(S(=O)(=O)N4CCN(c5cccc(Cl)c5)CC4)cc3)[nH]c2c1=O |  |  |  |  | 160 |
| 403 |  | 27 | 0.473 |  |  |  | > 1000 | 326 |  |  |  | CCCn1c(=O)[nH]c2nc(-c3ccc(S(=O)(=O)N4CCN(Cc5ccc(Br)c(F)c5)CC4)cc3)[nH]c2c1=O |  |  | 690 |  |  |
